This note sets out measurements from ChEMBL document CHEMBL1155478, “Novel C-aryl glucoside SGLT2 inhibitors as potential antidiabetic agents: Pyridazinylmethylphenyl glucoside congeners” (Bioorg Med Chem Lett, 2010).

Molecules are shown by their SMILES.

For data set [1], the target named is T1, Sodium/glucose cotransporter 2 (Homo sapiens, UniProt P31639).
T1 sequence (P31639 whole entry): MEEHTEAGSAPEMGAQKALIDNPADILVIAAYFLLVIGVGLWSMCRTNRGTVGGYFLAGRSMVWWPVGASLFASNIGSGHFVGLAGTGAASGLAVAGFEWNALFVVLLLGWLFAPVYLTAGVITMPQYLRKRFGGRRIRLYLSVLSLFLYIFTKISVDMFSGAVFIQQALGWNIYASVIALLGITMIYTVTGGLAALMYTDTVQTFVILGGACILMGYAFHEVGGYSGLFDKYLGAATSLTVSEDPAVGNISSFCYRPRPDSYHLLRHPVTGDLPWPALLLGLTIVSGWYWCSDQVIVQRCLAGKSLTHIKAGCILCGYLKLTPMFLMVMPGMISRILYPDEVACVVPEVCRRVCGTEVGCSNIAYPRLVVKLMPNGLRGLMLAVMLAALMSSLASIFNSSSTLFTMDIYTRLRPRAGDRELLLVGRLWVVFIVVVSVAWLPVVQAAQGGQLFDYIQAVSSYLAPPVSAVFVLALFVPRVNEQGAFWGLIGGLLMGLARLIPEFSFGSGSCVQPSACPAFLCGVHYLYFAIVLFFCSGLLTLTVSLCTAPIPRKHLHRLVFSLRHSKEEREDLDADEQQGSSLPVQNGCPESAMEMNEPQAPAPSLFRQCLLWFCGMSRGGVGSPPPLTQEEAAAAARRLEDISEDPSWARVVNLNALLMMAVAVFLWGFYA
In words: Inhibition of human SGLT2 expressed in CHO cells assessed as [14C]alpha-methyl-D-glucopyranoside uptake after 2 hrs by liquid scintillation counting. In kind it is cell-based. An outline of the steps:
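CHO cells stably transfected with hSGLT2 (pcDNA3.1(+), G418-selected), seeded at 5 × 10⁴ cells/well and used 1 day later. Cells pre-incubated 10 min at 37 °C in Na⁺-free choline chloride buffer pH 7.4. Then incubated 2 h at 37 °C in NaCl uptake buffer with 1 mM unlabeled AMG plus ¹⁴C-AMG, with inhibitor or DMSO. Washed with 10 mM AMG buffer; radioactivity counted by liquid scintillation.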

A short description of data set [2]: Elimination half life in Sprague-Dawley rat at 5 mg/kg, po. The note with it: in vivo, read-out: beta t1/2 (converted). Also noted: dose 5 mg/kg, route oral. The data set is classed as ADME, organism-based. An outline of the steps:
(§1)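 Male SD rats given a single oral dose of 5 mg/kg. Plasma sampled to obtain Cmax, time to Cmax and elimination half-life after oral dosing. Oral bioavailability (F) determined.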

Data set [3] in a line: Cmax in Sprague-Dawley rat at 5 mg/kg, po after 0.33 hrs. The data set is classed as ADME, organism-based. Also noted: dose 5 mg/kg, route oral. The note with it: in vivo. The procedure, abridged:
as §1

Data set [4] deals with Rattus norvegicus. Briefly: Increase of urinary volume in normal Sprague-Dawley rat assessed […] at 10 mg/kg, po subsequently dosed orally with 50% aqueous glucose solution measured up to 24 hrs (RVB = 3.9 +/- 0.23 ml/200 mg body weight).
A short description of data set [5]: Oral bioavailability in Sprague-Dawley rat at 5 mg/kg. The data set is classed as ADME, organism-based. The note with it: in vivo. The procedure, abridged:
as §1

Data set [6] concerns Rattus norvegicus. In words: Increase of urinary glucose excretion in normal Sprague-Dawley rat at 10 mg/kg, po subsequently dosed orally with 50% aqueous glucose solution measured up to 24 hrs relative to control. The data set is classed as functional, Urine.
Data set [7] concerns Rattus norvegicus. Briefly: Increase of urinary glucose excretion in normal Sprague-Dawley rat assessed per 200 g of body weight at 10 mg/kg, po subsequently dosed orally with 50% aqueous glucose solution measured up to 24 hrs (RVB = […] mg/200 g of body weight). In kind it is functional, Urine.
For data set [8], the system named is Rattus norvegicus. Briefly: Increase of urinary volume in normal Sprague-Dawley rat at 10 mg/kg, po subsequently dosed orally with 50% aqueous glucose solution measured up to 24 hrs relative to control. In kind it is functional, Urine.
The nature of another data set: in vivo. The conditions noted are these: Sprague-Dawley, rat, po, 5 mg/kg.

In the case of `CC(C)Oc1ccc(Cc2cc([C@@H]3O[C@H](CO)[C@@H](O)[C@H](O)[C@H]3O)ccc2Cl)nn1`, the half-inhibitory concentration (IC50) in data set [1] stood at 0.11 µM.
Consider `CSc1ccc(Cc2cc([C@@H]3O[C@H](CO)[C@@H](O)[C@H](O)[C@H]3O)ccc2Cl)nn1`, for which the half-life in data set [2] is 1.94 h. Besides, the Cmax in data set [3] came out at 310 ng/mL. Besides, the Activity in the data set with Rattus norvegicus [4] was 5.07 mL; in the data set with Rattus norvegicus [7], 344 mg. The same compound registered a bioavailability in data set [5] of 26.1%. Moreover, the “fold change (FC)” value in the data set on Rattus norvegicus [6] worked out at 180; in the data set with Rattus norvegicus [8], 1.3.
On to `CCOc1ccc(Cc2cc([C@@H]3O[C@H](CO)[C@@H](O)[C@H](O)[C@H]3O)ccc2Cl)cc1` [DAPAGLIFLOZIN], for which, in data set [2], the half-life is 4 h. The compound also had a Cmax at 0.67 h in the data set “in vivo” of 2500 ng/mL. This compound also returned a bioavailability in data set [5] of 88.4%.
Regarding `Cc1nnc(Cc2cc([C@@H]3O[C@H](CO)[C@@H](O)[C@H](O)[C@H]3O)ccc2Cl)c2ccccc12`, in data set [1], the IC50 was greater than 10 µM.
Take `COc1cccc(-c2ccc(Cc3cc([C@@H]4O[C@H](CO)[C@@H](O)[C@H](O)[C@H]4O)ccc3Cl)nn2)c1`: in data set [1], the IC50 worked out at 0.351 µM.
